The values below come from ChEMBL document CHEMBL1641511, “Microwave-assisted synthesis of quinoline, isoquinoline, quinoxaline and quinazoline derivatives as CB2 receptor agonists” (Bioorg Med Chem, 2011).

Structures are written as SMILES. Active and inactive are the calls of the source. How the calls were made is not given here.

For assay [1], the target named is Cannabinoid receptor 2 (Homo sapiens) (UniProt P34972). Briefly: Agonist activity at human recombinant cannabinoid CB2 receptor expressed in CHO cells at 10 uM by [35S]GTPgammaS binding assay. In kind it is functional, cell-based. The method, boiled down:
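Single-point screen for G-protein activation at hCB2 with [35S]GTPγS binding, ligand at 10 µM. Response given relative to the 10 nM HU-210 agonist response, in percent. Mean SEM of at least three experiments, each done in duplicate.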
For orientation: GTPγS is a poorly hydrolysed GTP analogue; its binding reports G protein activation.

In assay [2] the target is Cannabinoid receptor 1 (Rattus norvegicus) (UniProt P20272). The experiment in a line: Antagonist activity at rat cannabinoid CB1 receptor in Wistar rat cerebellar membranes at 10 uM by [35S]GTPgammaS binding assay. Type of assay: functional, cell membranes. The note with it: Cerebellum, Membrane. An outline of the steps: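 Uses non-recombinant rat cerebellar membrane fractions as the CB1 source, with [35S]GTPγS binding. Ligand screened at 10 µM for its ability to antagonize the agonist response to 10 nM HU-210.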

In assay [3] the target is Cannabinoid receptor 2 (Homo sapiens) (UniProt P34972). Briefly: Agonist activity at human recombinant cannabinoid CB2 receptor expressed in CHO cells by [35S]GTPgammaS binding assay relative to HU-210. Type of assay: functional, cell-based. An outline of the steps: (§1)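 hCB2 [35S]GTPγS binding concentration–response curves, run only for ligands giving over 50% relative activity at 10 µM. logEC50 and Emax come from nonlinear regression fitted to a sigmoidal concentration–response equation. Emax is given as percent of the 10 nM HU-210 response. Mean SEM of at least three experiments in duplicate.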

Assay [4] shares this target. Briefly: Agonist activity at human recombinant cannabinoid CB2 receptor expressed in CHO cells by [35S]GTPgammaS binding assay. Type of assay: functional, cell-based. The method, boiled down: as §1
In assay [5] the target is Cannabinoid receptor 1 (Rattus norvegicus) (UniProt P20272). Briefly: Antagonist activity at rat cannabinoid CB1 receptor in Wistar rat cerebellar membranes by [35S]GTPgammaS binding assay. Type of assay: functional, cell membranes. The note with it: Cerebellum, Membrane. An outline of the steps: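 Non-recombinant rat cerebellar membrane fractions, [35S]GTPγS binding. Compounds screened at a single concentration for their ability to antagonise the response to 10 nM HU-210 agonist.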

Chain of Cannabinoid receptor 1 (Rattus norvegicus) (P20272 whole entry): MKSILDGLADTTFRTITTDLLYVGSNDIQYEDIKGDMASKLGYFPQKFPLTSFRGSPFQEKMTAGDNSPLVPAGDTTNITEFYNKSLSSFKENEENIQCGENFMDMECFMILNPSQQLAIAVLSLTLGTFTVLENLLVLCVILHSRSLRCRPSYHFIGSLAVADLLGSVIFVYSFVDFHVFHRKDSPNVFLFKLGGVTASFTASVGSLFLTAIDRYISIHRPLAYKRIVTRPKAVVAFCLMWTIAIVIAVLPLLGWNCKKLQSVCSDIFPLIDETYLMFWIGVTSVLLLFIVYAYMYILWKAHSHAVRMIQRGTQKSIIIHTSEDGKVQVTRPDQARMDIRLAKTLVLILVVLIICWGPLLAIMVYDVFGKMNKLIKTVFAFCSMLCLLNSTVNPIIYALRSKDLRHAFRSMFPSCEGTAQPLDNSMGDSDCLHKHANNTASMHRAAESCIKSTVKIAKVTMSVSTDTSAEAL
Chain of Cannabinoid receptor 2 (Homo sapiens) (P34972 whole entry): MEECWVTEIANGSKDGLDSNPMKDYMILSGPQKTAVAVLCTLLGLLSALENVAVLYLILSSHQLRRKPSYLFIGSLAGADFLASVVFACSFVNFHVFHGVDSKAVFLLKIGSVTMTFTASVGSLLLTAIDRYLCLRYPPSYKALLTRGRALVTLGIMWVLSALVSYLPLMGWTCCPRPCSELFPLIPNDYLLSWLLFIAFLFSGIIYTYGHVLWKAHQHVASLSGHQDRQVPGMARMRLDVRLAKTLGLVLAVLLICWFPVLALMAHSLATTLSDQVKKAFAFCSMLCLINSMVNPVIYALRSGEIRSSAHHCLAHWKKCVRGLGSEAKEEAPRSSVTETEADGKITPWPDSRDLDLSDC

Regarding `c1ccc(Oc2nccc3ccccc23)cc1`, the Activity in assay [1] amounted to 31%. In addition, in assay [2], the outcome was inactive.

As for `O=C(NCC1CCCCC1)c1cnc(Nc2cccc(C(F)(F)F)c2)c2ccccc12`, in assay [1], the Activity was found to be 58%. In addition, the maximum response (Emax) in assay [3] amounted to 67%. Besides, the negative logarithm of the EC50 (pEC50) in assay [4] stood at 5.8. Also, the outcome in assay [2] was inactive.

With `OCCc1ccc(Nc2ccc3ccccc3n2)cc1`, the Activity in assay [1] came to 20%. The outcome in assay [2] was inactive.

`FC(F)(F)c1cccc(Nc2ncc3ccccc3n2)c1`: the Activity in assay [1] was 53%. Moreover, the Emax in assay [3] is 67%. Moreover, in assay [4], the pEC50 worked out at 5.5. For the same compound, the outcome in assay [2] was inactive.

For the compound `FC(F)(F)c1cccc(Nc2ccnc3ccccc23)c1`, in assay [1], the Activity is 50%. For the same compound, the Emax in assay [3] is 58%. The pEC50 in assay [4] was 5.5. For the same compound, the outcome in assay [2] was inactive.

For the compound `Clc1cccc(Nc2ccc3ccccc3n2)c1`, the Activity in assay [1] was 58%. The Emax in assay [3] turned out to be 70%. For the same compound, the negative-log EC50 (pEC50) in assay [4] came to 5.6. In addition, the outcome in assay [2] was inactive.

Take `c1ccc2nc(NC3CCCC3)ccc2c1`: the Activity in assay [1] worked out at 22%. Also, the outcome in assay [2] was inactive.

`c1ccc(Sc2nccc3ccccc23)cc1`: the Activity in assay [1] came to 33%. For the same compound, the result in assay [2] was inactive.

As to `COC(=O)c1cc2ccccc2c(Nc2cccc(C(F)(F)F)c2)n1`, the Activity in assay [1] is 4%. Further, the outcome in assay [2] was inactive.

`COc1cccc(Nc2ccc3ccccc3n2)c1`: the Activity in assay [1] turned out to be 50%. The Emax in assay [3] came to 61%. For the same compound, the negative logarithm of the EC50 (pEC50) in assay [4] turned out to be 5.6. Besides, the outcome in assay [2] was inactive.

With `c1ccc(Oc2cnc3ccccc3c2)cc1`, the Activity in assay [1] came out at 17%. In addition, the outcome in assay [2] was inactive.

For `O=C(NC1CCCCC1)c1cnc(Nc2cccc(C(F)(F)F)c2)c2ccccc12`, in assay [1], the Activity was 54%. Further, the Emax in assay [3] worked out at 73%. Also, in assay [4], the negative logarithm of the EC50 (pEC50) was 5.7. The outcome in assay [2] was inactive.

Consider `COc1ccccc1NC(=O)c1cnc(Nc2cccc(C(F)(F)F)c2)c2ccccc12`, for which the Activity in assay [1] turned out to be 1%. Besides, the outcome in assay [2] was inactive.

For the compound `O=C(NCc1ccccc1)c1cnc(Nc2cccc(C(F)(F)F)c2)c2ccccc12`, the Activity in assay [1] is 21%. Besides, the outcome in assay [2] was inactive.

For `COc1ccccc1Nc1ccc2ccccc2n1`, in assay [1], the Activity is 69%. In assay [3], the Emax is 102%. Also, the negative-log EC50 (pEC50) in assay [4] stood at 5.3. In addition, the outcome in assay [2] was inactive.

Turning to `c1ccc(Sc2ccc3ccccc3n2)cc1`, the Activity in assay [1] was 47%. The Emax in assay [3] was 61%. Besides, the pEC50 in assay [4] came to 5.4. Moreover, the result in assay [2] was inactive.

On to `FC(F)(F)c1cccc(Nc2ccc3ccccc3n2)c1`, for which the Activity in assay [1] is 64%. Further, the Emax in assay [3] worked out at 65%. Besides, the negative logarithm of the EC50 (pEC50) in assay [4] amounted to 5.9. For the same compound, the outcome in assay [2] was inactive.

On to `c1ccc(Sc2cnc3ccccc3c2)cc1`, for which the Activity in assay [1] came out at 13%. In assay [2], the result was inactive.

Turning to `FC(F)(F)c1ccccc1Nc1nccc2ccccc12`, the Activity in assay [1] came to 43%. For the same compound, in assay [2], the result was inactive.

As for `FC(F)(F)c1ccc(Nc2ccc3ccccc3n2)cc1`, the Activity in assay [1] was 48%. Further, the outcome in assay [2] was inactive.

For `Clc1ccc(Nc2ccc3ccccc3n2)cc1`, the Activity in assay [1] was 75%. The maximal response (Emax) in assay [3] was found to be 80%. For the same compound, the negative-log EC50 (pEC50) in assay [4] was found to be 5.7. In addition, the result in assay [2] was inactive.

For `FC(F)(F)c1ccc(Nc2nccc3ccccc23)cc1`, the Activity in assay [1] came out at 25%. For the same compound, the result in assay [2] was inactive.

On to `c1ccc2nc(NC3CCCCC3)ccc2c1`, for which, in assay [1], the Activity is 57%. For the same compound, in assay [3], the maximal response (Emax) was determined as 88%. Further, in assay [4], the pEC50 came out at 5.2. In addition, the result in assay [2] was inactive.

Take `c1ccc(Nc2ncc3ccccc3n2)cc1`: in assay [1], the Activity is 38%. Moreover, the outcome in assay [2] was inactive.

Consider `c1ccc(Nc2ncnc3ccccc23)cc1`, for which the Activity in assay [1] stood at 10%. In assay [2], the outcome was inactive.

Take `FC(F)(F)c1ccccc1Nc1ccc2ccccc2n1`: the Activity in assay [1] worked out at 63%. In addition, the Emax in assay [3] is 103%. Further, in assay [4], the pEC50 was determined as 5.2. For the same compound, in assay [2], the outcome was inactive.

On to `O=C(NCc1ccccc1)c1cc2ccccc2c(Nc2cccc(C(F)(F)F)c2)n1`, for which the Activity in assay [1] came to 0%. Also, the result in assay [2] was inactive.

With `c1ccc(Nc2ccnc3ccccc23)cc1`, in assay [1], the Activity is 9%. Besides, the result in assay [2] was inactive.

Regarding `c1ccc(Cc2ccccc2Nc2ccc3ccccc3n2)cc1`, the Activity in assay [1] was 18%. The outcome in assay [2] was inactive.

Take `c1ccc2nc(N3CCCCC3)ccc2c1`: the Activity in assay [1] amounted to 10%. Further, the result in assay [2] was inactive.

`COc1ccc(Nc2ccc3ccccc3n2)cc1`: the Activity in assay [1] stood at 49%. The Emax in assay [3] came out at 51%. In addition, the negative-log EC50 (pEC50) in assay [4] was 5.7. For the same compound, the result in assay [2] was inactive.

As for `Brc1cccc(Nc2ccc3ccccc3n2)c1`, in assay [1], the Activity was 64%. Besides, in assay [3], the Emax stood at 69%. For the same compound, in assay [4], the pEC50 was found to be 5.7. Besides, the result in assay [2] was inactive.

As to `O=C(NC1CCCCC1)c1cc2ccccc2c(Nc2cccc(C(F)(F)F)c2)n1`, the Activity in assay [1] was 13%. For the same compound, in assay [2], the outcome was inactive.

In the case of `c1ccc2nc(N3CCOCC3)ccc2c1`, in assay [1], the Activity is 7%. The outcome in assay [2] was inactive.

In the case of `CCOC(=O)c1ccc(Nc2ccc3ccccc3n2)cc1`, the Activity in assay [1] was 3%. For the same compound, the outcome in assay [2] was inactive.

Take `c1ccc(Nc2ccc3ccccc3n2)cc1`: in assay [1], the Activity came to 39%. Further, in assay [2], the outcome was inactive.

As to `c1ccc2nc(NCC3CCCCC3)ccc2c1`, the Activity in assay [1] came out at 44%. The result in assay [2] was inactive.

For `c1ccc(Nc2cnc3ccccc3n2)cc1`, in assay [1], the Activity came out at 30%. Also, the result in assay [2] was inactive.

As for `N#Cc1cccc(Nc2ccc3ccccc3n2)c1`, the Activity in assay [1] was found to be 25%. In assay [2], the result was inactive.

Regarding `COc1cc(C(F)(F)F)ccc1Nc1ccc2ccccc2n1`, the Activity in assay [1] is 33%. Further, in assay [2], the outcome was inactive.

With `c1ccc(Nc2nccc3ccccc23)cc1`, the Activity in assay [1] was found to be 7%. For the same compound, in assay [2], the result was inactive.

As for `FC(F)(F)c1cccc(Nc2nccc3ccccc23)c1`, in assay [1], the Activity is 102%. In assay [3], the maximal effect (Emax) was 124%. Also, the pEC50 in assay [4] came to 5.8. Further, the outcome in assay [2] was inactive.

Turning to `CCCCCCNc1ccc2ccccc2n1`, the Activity in assay [1] was found to be 10%. In assay [2], the outcome was inactive.

With `CN(C)c1ccc(Nc2ccc3ccccc3n2)cc1`, the Activity in assay [1] is 20%. In addition, in assay [2], the outcome was inactive.

For the compound `FC(F)(F)c1cccc(Nc2cnc3ccccc3n2)c1`, the Activity in assay [1] turned out to be 52%. Also, in assay [3], the maximal effect (Emax) turned out to be 69%. Moreover, the negative-log EC50 (pEC50) in assay [4] came to 5.4. Besides, in assay [2], the result was inactive.

For the compound `FC(F)(F)c1cccc(Nc2ncnc3ccccc23)c1`, in assay [1], the Activity was found to be 68%. Moreover, in assay [3], the Emax was 79%. For the same compound, the negative-log EC50 (pEC50) in assay [4] was determined as 5.6. The outcome in assay [2] was inactive.

As for `Oc1ccc(Nc2ccc3ccccc3n2)cc1`, the Activity in assay [1] was determined as 8%. Also, the outcome in assay [2] was inactive.

`O=C(c1cnc(Nc2cccc(C(F)(F)F)c2)c2ccccc12)N1CCOCC1`: in assay [1], the Activity came out at 76%. Besides, the Emax in assay [3] was 75%. The pEC50 in assay [4] amounted to 7.8. The logEC50 in assay [5] worked out at 5.

In the case of `O=C(NCC1CCCCC1)c1cc2ccccc2c(Nc2cccc(C(F)(F)F)c2)n1`, in assay [1], the Activity was -2%. The outcome in assay [2] was inactive.

In the case of `c1ccc(CNc2ccc3ccccc3n2)cc1`, the Activity in assay [1] is 20%. The outcome in assay [2] was inactive.

Take `Clc1ccccc1Nc1ccc2ccccc2n1`: the Activity in assay [1] came out at 56%. The Emax in assay [3] is 91%. Further, the pEC50 in assay [4] worked out at 5.2. Further, the result in assay [2] was inactive.

Broadly, the Emax is the greatest response seen or fitted, relative to the assay's reference. Usually pEC50 stands for the EC50 on a negative log10 scale, so that one unit is a factor of ten.
